Measured values from ChEMBL document CHEMBL4145534, “Computer-aided insights into receptor-ligand interaction for novel 5-arylhydantoin derivatives as serotonin 5-HT7 receptor agents with antidepressant activity” (Eur J Med Chem, 2018).

Legend:
Mus musculus [1] = experiment: Anxiolytic-like activity in Swiss albino mouse assessed as number of punished crossings at 40 mg/kg, ip administered 60 mins prior to test and measured post 3 secs of electric shock by four-plate test (reference value: 3.8 to 4 /min); format: functional
[2] = target: T1, 5-hydroxytryptamine receptor 1A (Homo sapiens, UniProt P08908); experiment: Displacement of [3H]-8-OH-DPAT from human 5HT1AR expressed in HEK293 cell membranes after 1 hr by Microbeta scintillation counting method
T1 sequence (P08908 whole entry): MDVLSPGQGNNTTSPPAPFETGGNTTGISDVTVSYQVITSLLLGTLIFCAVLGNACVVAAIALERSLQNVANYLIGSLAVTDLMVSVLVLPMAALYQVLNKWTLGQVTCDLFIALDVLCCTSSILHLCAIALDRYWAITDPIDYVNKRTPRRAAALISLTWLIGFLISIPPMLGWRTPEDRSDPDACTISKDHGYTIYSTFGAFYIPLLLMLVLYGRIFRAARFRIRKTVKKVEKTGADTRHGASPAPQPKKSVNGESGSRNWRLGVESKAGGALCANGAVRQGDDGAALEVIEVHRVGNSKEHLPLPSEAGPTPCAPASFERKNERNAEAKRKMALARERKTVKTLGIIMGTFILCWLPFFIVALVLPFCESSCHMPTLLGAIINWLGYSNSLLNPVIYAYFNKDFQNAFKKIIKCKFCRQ

Mus musculus [3] = experiment: Effect on spontaneous locomotor activity in Swiss albino mouse at 20 mg/kg, ip administered 60 mins prior to test and measured for 3 to 6 mins; format: ADME, organism-based; conditions: in vivo
In short: (§1)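 Male Swiss Albino mice given compound or vehicle (1% Tween 80, 10 ml/kg) i.p. 60 min before test. Each mouse placed alone in a cage for 30 min habituation. Ambulation (photobeam channel crossings) then recorded over a 3–6 min session. Means ± SEM.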

Mus musculus [4] = experiment: Antidepressant like activity in Swiss albino mouse assessed as immobility time at 5 mg/kg, ip administered 60 mins prior to test and measured last 4 mins of 6 mins test by forced swimming test (reference value: 159.78 to 183.56 secs); format: functional
Mus musculus [5] = experiment: Anxiolytic-like activity in Swiss albino mouse assessed as number of punished crossings at 20 mg/kg, ip administered 60 mins prior to test and measured post 3 secs of electric shock by four-plate test (reference value: 3.8 to 4 /min); format: functional
[6] = target: 5-hydroxytryptamine receptor 7 (Homo sapiens, UniProt P34969); experiment: Displacement of [3H]-5-CT from human 5HT7BR expressed in HEK293 cell membranes after 1 hr by Microbeta scintillation counting method
Mus musculus [7] = experiment: Antidepressant like activity in Swiss albino mouse assessed as immobility time at 20 mg/kg, ip administered 60 mins prior to test and measured last 4 mins of 6 mins test by forced swimming test (reference value: 159.78 to 183.56 secs); format: functional
Mus musculus [8] = experiment: Antidepressant like activity in Swiss albino mouse assessed as immobility time at 10 mg/kg, ip administered 60 mins prior to test and measured last 4 mins of 6 mins test by forced swimming test (reference value: 159.78 to 183.56 secs); format: functional
Mus musculus [9] = experiment: Anxiolytic-like activity in Swiss albino mouse assessed as number of punished crossings at 10 mg/kg, ip administered 60 mins prior to test and measured post 3 secs of electric shock by four-plate test (reference value: 3.8 to 4 /min); format: functional
D(2) dopamine receptor = D(2) dopamine receptor (Homo sapiens, UniProt P14416); experiment: Displacement of [3H]-raclopride from human D2L receptor expressed in HEK293 cell membranes after 1 hr by Microbeta scintillation counting method
Mus musculus [10] = experiment: Effect on spontaneous locomotor activity in Swiss albino mouse at 10 mg/kg, ip administered 60 mins prior to test and measured for 3 to 6 mins; format: ADME, organism-based; conditions: in vivo; in short: as §1
Mus musculus [11] = experiment: Anxiolytic-like activity in Swiss albino mouse assessed as number of punished crossings at 5 mg/kg, ip administered 60 mins prior to test and measured post 3 secs of electric shock by four-plate test (reference value: 3.8 to 4 /min); format: functional
Mus musculus [12] = experiment: Antidepressant like activity in Swiss albino mouse assessed as decrease in immobility time at 10 mg/kg, ip administered 60 mins prior to test and measured last 4 mins of 6 mins test by forced swimming test relative to control; format: functional; design: scale not given: the % may be the effect or the level left
Homo sapiens = organism: Homo sapiens; experiment: Selectivity ratio of Ki for human D2L receptor expressed in HEK293 cell membranes to Ki for human 5HT7BR expressed in HEK293 cell membranes; format: cell-based
In short: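 Membranes from HEK293 cells stably expressing human 5-HT1A, 5-HT7b or D2L receptors. Buffers all 50 mM Tris HCl with 4 mM MgCl2 and 0.1% ascorbate. 5-HT1A: 0.1 mM EDTA, 10 µM pargyline, 2.5 nM [3H]-8-OH-DPAT, room temperature. 5-HT7b: 10 µM pargyline, 0.8 nM [3H]-5-CT, 37°C. D2L: EDTA, NaCl, KCl, CaCl2, 2.5 nM [3H]-raclopride, 37°C. Incubation 1 h; nonspecific binding 10 µM 5-HT (haloperidol for D2L). Seven concentrations (10^-10–10^-4 M) in triplicate; filtration; Ki by Cheng-Prusoff; at least two experiments.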

Chain of D(2) dopamine receptor (P14416 whole entry): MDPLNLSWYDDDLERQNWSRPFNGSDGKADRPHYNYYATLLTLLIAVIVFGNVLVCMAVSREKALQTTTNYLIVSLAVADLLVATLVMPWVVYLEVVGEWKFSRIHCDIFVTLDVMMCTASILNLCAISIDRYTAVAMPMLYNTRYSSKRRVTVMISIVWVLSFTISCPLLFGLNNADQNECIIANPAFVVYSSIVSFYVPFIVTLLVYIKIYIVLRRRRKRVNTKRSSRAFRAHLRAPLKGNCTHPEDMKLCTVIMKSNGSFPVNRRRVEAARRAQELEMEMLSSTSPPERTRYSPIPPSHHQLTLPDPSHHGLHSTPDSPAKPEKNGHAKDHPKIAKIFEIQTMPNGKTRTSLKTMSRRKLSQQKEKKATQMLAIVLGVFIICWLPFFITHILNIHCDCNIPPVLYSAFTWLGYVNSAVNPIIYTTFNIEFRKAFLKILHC
Chain of 5-hydroxytryptamine receptor 7 (P34969 whole entry): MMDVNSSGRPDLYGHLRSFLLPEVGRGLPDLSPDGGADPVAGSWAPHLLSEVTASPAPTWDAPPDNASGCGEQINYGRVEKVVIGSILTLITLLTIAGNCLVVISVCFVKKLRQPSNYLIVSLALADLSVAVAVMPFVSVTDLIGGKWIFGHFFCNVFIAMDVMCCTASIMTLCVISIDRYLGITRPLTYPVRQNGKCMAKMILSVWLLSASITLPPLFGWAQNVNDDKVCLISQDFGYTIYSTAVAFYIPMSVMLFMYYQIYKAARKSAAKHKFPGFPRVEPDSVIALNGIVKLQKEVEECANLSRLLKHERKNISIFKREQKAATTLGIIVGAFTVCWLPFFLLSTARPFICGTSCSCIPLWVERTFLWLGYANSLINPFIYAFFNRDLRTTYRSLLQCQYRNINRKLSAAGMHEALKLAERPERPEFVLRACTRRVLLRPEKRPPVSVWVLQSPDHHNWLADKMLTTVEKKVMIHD

Ki [2] [µM] | Ki [6] [µM] | Ki (D(2) dopamine receptor) [µM] | SMILES | Activity (Mus musculus [1]) [min⁻¹] | Activity (Mus musculus [3]) | Time (Mus musculus [4]) [s] | Activity (Mus musculus [5]) [min⁻¹] | Time (Mus musculus [7]) [s] | Time (Mus musculus [8]) [s] | Activity (Mus musculus [9]) [min⁻¹] | Activity (Mus musculus [10]) | Activity (Mus musculus [11]) [min⁻¹] | Activity (Mus musculus [12]) [%] | Ratio Ki (Homo sapiens)
0.14 | 0.007 | 0.506 | CC1(c2ccc(Br)cc2)NC(=O)N(CC(O)CN2CCN(c3ccccc3C#N)CC2)C1=O.Cl (racemic) | 4.3 | Non-Toxic | 156.33 | 3.7 | 55.33 | 136.63 | 3.9 | – | – | – | –
0.085 | 0.01 | 0.267 | COc1ccccc1N1CCN(CC(O)CN2C(=O)NC(C)(c3ccc(Br)cc3)C2=O)CC1.Cl (racemic) | – | – | 184.22 | 2.2 | 91.13 | 179.44 | 3.1 | Non-Toxic | 3.1 | 50 | –
0.305 | 0.009 | 1.28 | CC1(c2ccc(Cl)cc2)NC(=O)N(CC(O)CN2CCN(c3ccccc3C#N)CC2)C1=O.Cl (racemic) | – | – | – | – | – | – | – | – | – | – | 140 to 190
